From ChEMBL document CHEMBL2407036, “Flow Synthesis and Biological Studies of an Analgesic Adamantane Derivative That Inhibits P2X7-Evoked Glutamate Release” (ACS Med Chem Lett, 2013) come the findings set out here.

The test system of experiment [1] is Mus musculus. Put plainly: Analgesic activity in Swiss albino mouse assessed as inhibition of acetic acid-induced abdominal contraction at 20 to 60 mg/kg, po measured after 30 mins. The experiment is classed as functional, organism-based. The note with it: Abdominal cavity.
Experiment [2] has as its system Rattus norvegicus. The experiment in a line: Antinociceptive activity against carrageenan-induced hyperalgesia in rat assessed as paw pressure at 40 mg/kg, po measured after 90 mins (reference value: 34.8 +/- 3.1 g). The experiment is classed as functional. In short, it runs like this: (§1)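 Rats received intraplantar carrageenan before oral dosing. Paw-pressure withdrawal threshold (g) was measured before treatment and at 15, 30, 60 and 90 min after it. Carrageenan-injected rats given vehicle served as reference, with saline-injected rats as a further control.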

Experiment [3] relates to Rattus norvegicus. Put plainly: Antinociceptive activity against carrageenan-induced hyperalgesia in rat assessed as paw pressure at 10 mg/kg, po measured after 60 mins (reference value: 31.8 +/- 2.2 g). The experiment is classed as functional. In short, it runs like this:
as §1

Experiment [4] is filed under the species Rattus norvegicus. Put plainly: Inhibition of K+ depolarization-induced [3H]D-aspartate efflux in Sprague-Dawley rat synaptosome preincubated at 0.1 uM for 8 mins by liquid scintillation counting. The experiment is classed as functional, tissue-based. Particulars: Brain. An outline of the steps:
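Purified rat cerebrocortical synaptosomes loaded with [3H]D-aspartate and superfused. Depolarization with KCl added for 120 s. Compound added 8 min before K+ depolarization. Evoked efflux measured as mean ± SEM of 3−12 independent experiments in triplicate.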

In experiment [5] the test system is Rattus norvegicus. The experiment in a line: Antinociceptive activity against carrageenan-induced hyperalgesia in rat assessed as paw pressure at 60 mg/kg, po measured after 60 mins (reference value: 31.8 +/- 2.2 g). The experiment is classed as functional. An outline of the steps: as §1
Experiment [6] concerns the target T1, P2X purinoceptor 7 (Rattus norvegicus) (UniProt Q64663).
T1 sequence (whole entry): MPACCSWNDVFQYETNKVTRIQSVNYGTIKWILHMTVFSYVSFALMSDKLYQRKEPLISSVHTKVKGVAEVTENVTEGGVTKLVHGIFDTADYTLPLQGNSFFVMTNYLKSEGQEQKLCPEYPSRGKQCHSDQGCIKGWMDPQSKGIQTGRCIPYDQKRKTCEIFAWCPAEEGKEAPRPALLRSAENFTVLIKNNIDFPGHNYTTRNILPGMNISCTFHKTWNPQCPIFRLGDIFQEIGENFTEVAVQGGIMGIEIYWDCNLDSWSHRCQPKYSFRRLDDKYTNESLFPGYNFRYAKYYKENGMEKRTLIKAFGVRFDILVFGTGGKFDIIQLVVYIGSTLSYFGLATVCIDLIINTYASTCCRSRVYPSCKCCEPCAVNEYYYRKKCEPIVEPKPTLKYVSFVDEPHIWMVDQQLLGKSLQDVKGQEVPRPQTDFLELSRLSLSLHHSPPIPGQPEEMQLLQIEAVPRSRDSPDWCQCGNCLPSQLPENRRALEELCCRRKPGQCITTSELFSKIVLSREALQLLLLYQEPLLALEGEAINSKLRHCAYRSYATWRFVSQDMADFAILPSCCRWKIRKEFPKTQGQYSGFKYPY
The experiment in a line: Antagonist activity at P2X7 in Sprague-Dawley rat synaptosome assessed as inhibition of BzATP-induced [3H]D-aspartate efflux preincubated at 0.1 uM for 8 mins by liquid scintillation counting in absence of extracellular Ca2+. The note with it: Brain. An outline of the steps: (§2)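 Purified rat cerebrocortical synaptosomes loaded with [3H]D-aspartate and superfused. 100 μM BzATP added for 120 s. Compound added 8 min before BzATP. Ca2+-free conditions used medium with 0.5 mM EGTA, added 18 min before BzATP. Log concentration–response for inhibition of evoked efflux. Mean ± SEM of 3−12 independent experiments in triplicate.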

In experiment [7] the target is T1, P2X purinoceptor 7 (Rattus norvegicus). The experiment in a line: Antagonist activity at P2X7 in Sprague-Dawley rat synaptosome assessed as inhibition of BzATP-induced [3H]D-aspartate efflux preincubated at 0.1 uM for 8 mins by liquid scintillation counting. Particulars: Brain. In short, it runs like this:
as §2

The test system of experiment [8] is Rattus norvegicus. The experiment in a line: Antinociceptive activity against carrageenan-induced paw edema in rat assessed as paw edema volume at 60 mg/kg, po measured after 30 mins (reference value: 2.71+/- 0.08 ml). In kind it is functional. On the technique in general: In the carrageenan paw model, swelling and tenderness develop within hours.
Experiment [9] has as its system Rattus norvegicus. Put plainly: Antinociceptive activity against carrageenan-induced hyperalgesia in rat assessed as paw pressure at 10 mg/kg, po measured after 15 mins (reference value: 32.8 +/- 2.9 g). In kind it is functional. In short, it runs like this: as §1
Experiment [10] deals with Mus musculus. The experiment in a line: Analgesic activity in Swiss albino mouse assessed as inhibition of acetic acid-induced abdominal contraction at 10 to 60 mg/kg, po measured after 30 mins. In kind it is functional, organism-based. The note with it: Abdominal cavity.
In experiment [11] the test system is Rattus norvegicus. The experiment in a line: Antinociceptive activity against carrageenan-induced hyperalgesia in rat assessed as paw pressure at 60 mg/kg, po measured after 90 mins (reference value: 34.8 +/- 3.1 g). The experiment is classed as functional. In short, it runs like this: as §1
The test system of experiment [12] is Rattus norvegicus. Put plainly: Antinociceptive activity against carrageenan-induced paw edema in rat assessed as paw edema volume at 10 mg/kg, po measured after 30 mins (reference value: 2.71+/- 0.08 ml). In kind it is functional.
Experiment [13] concerns Rattus norvegicus. The experiment in a line: Antinociceptive activity against carrageenan-induced hyperalgesia in rat assessed as paw pressure at 10 mg/kg, po measured after 30 mins (reference value: 30.6 +/- 3.2 g). In kind it is functional. In short, it runs like this: as §1
Experiment [14] deals with Rattus norvegicus. The experiment in a line: Antinociceptive activity against carrageenan-induced hyperalgesia in rat assessed as paw pressure at 40 mg/kg, po measured after 30 mins (reference value: 30.6 +/- 3.2 g). The experiment is classed as functional. In short, it runs like this: as §1
The test system of experiment [15] is Rattus norvegicus. The experiment in a line: Antinociceptive activity against carrageenan-induced hyperalgesia in rat assessed as paw pressure at 60 mg/kg, po measured after 15 mins (reference value: 32.8 +/- 2.9 g). The experiment is classed as functional. In short, it runs like this: as §1
The test system of experiment [16] is Rattus norvegicus. Put plainly: Antinociceptive activity against carrageenan-induced paw edema in rat assessed as paw edema volume at 40 mg/kg, po measured after 30 mins (reference value: 2.71+/- 0.08 ml). The experiment is classed as functional.
For experiment [17], the system named is Rattus norvegicus. The experiment in a line: Antinociceptive activity against carrageenan-induced hyperalgesia in rat assessed as paw pressure at 10 mg/kg, po measured after 90 mins (reference value: 34.8 +/- 3.1 g). The experiment is classed as functional. An outline of the steps:
as §1

For experiment [18], the system named is Rattus norvegicus. Put plainly: Antinociceptive activity against carrageenan-induced hyperalgesia in rat assessed as paw pressure at 60 mg/kg, po measured after 30 mins (reference value: 30.6 +/- 3.2 g). In kind it is functional. An outline of the steps:
as §1

For experiment [19], the system named is Rattus norvegicus. The experiment in a line: Antinociceptive activity against carrageenan-induced hyperalgesia in rat assessed as paw pressure at 40 mg/kg, po measured after 60 mins (reference value: 31.8 +/- 2.2 g). The experiment is classed as functional. In short, it runs like this: as §1
Experiment [20] relates to Rattus norvegicus. The experiment in a line: Antinociceptive activity against carrageenan-induced hyperalgesia in rat assessed as paw pressure at 40 mg/kg, po measured after 15 mins (reference value: 32.8 +/- 2.9 g). In kind it is functional. In short, it runs like this:
as §1

Experiment [21] concerns the target T1, P2X purinoceptor 7 (Rattus norvegicus). Put plainly: Antagonist activity at P2X7 in Sprague-Dawley rat synaptosome assessed as inhibition of BzATP-induced [3H]D-aspartate efflux preincubated at 10 uM for 8 mins by liquid scintillation counting in absence of extracellular Ca2+. Particulars: Brain. In short, it runs like this: as §2
Experiment [22] shares this target. Put plainly: Antagonist activity at P2X7 in Sprague-Dawley rat synaptosome assessed as inhibition of BzATP-induced [3H]D-aspartate efflux preincubated at 10 uM for 8 mins by liquid scintillation counting. Particulars: Brain. An outline of the steps:
as §2

The target is the same in experiment [23]. The experiment in a line: Agonist activity at P2X7 in Sprague-Dawley rat synaptosome assessed as [3H]D-aspartate efflux at 100 uM for 120 secs by liquid scintillation counting. Particulars: Brain.

The source made the active and inactive calls.

As for `O=C(NC1(C(=O)NCCc2c[nH]cn2)C2CC3CC(C2)CC1C3)c1ccccc1` (stereo unspecified), the inhibition entry in [1] is “Active”.

For the compound `CCOc1ccc(Nc2ccc(/C(=C3C=C/C(=[N+](/CC)Cc4cccc(S(=O)(=O)[O-])c4)C=C/3C)c3ccc(N(CC)Cc4cccc(S(=O)(=O)[O-])c4)cc3C)cc2)cc1.[Na+]` [BRILLIANT BLUE G], the Activity came out at 40.2 g in [2]; 38.5 g in [3]; 43.8 g in experiment [5]; 2.21 mL in experiment [8]; 38.7 g in [9]; 36.2 g in [11]. Besides, the Activity was 2.63 mL in [12]; 43.1 g in experiment [13]; 50.8 g in experiment [14]; 47.2 g in [15]; 2.17 mL in experiment [16]; 37.1 g in [17]. The Activity in experiment [18] was determined as 49.6 g; in experiment [19], 45.6 g; in experiment [20], 46.3 g. The inhibition result in experiment [4] was “inactive”. The inhibition result in experiment [6], in experiment [7] and in [10] was “Active” throughout.

As to `Clc1cccc(-c2nnnn2Cc2cccnc2)c1Cl`, the inhibition entry in experiment [21] and in [22] was “Active” in each case.

As for `O=C(NC1(C(=O)NCCc2ccccc2)C2CC3CC(C2)CC1C3)c1ccccc1` (stereo unspecified), in experiment [1], the inhibition entry is “inactive”.

Consider `C[C@@H](NC(=O)C1(NC(=O)c2ccccc2)C2CC3CC(C2)CC1C3)C(=O)O` (stereo partly specified), for which the inhibition entry in experiment [1] is “inactive”.

Take `N[C@H](c1ccccc1)[C@H](NC(=O)C1(NC(=O)c2ccccc2)C2CC3CC(C2)CC1C3)c1ccccc1` (stereo partly specified): in [10], the inhibition entry was “Active”.

With `Nc1ncnc2c1ncn2[C@@H]1O[C@H](COP(=O)(O)OP(=O)(O)OP(=O)(O)O)[C@@H](OC(=O)c2ccc(C(=O)c3ccccc3)cc2)[C@H]1O`, the outcome in [23] was Active.
